Among the data in ChEMBL document CHEMBL1124947, “Cationic antiprotozoal drugs. Trypanocidal activity of 2-(4'-formylphenyl)imidazo[1,2-a]pyridinium guanylhydrazones and related derivatives of quaternary heteroaromatic compounds” (J Med Chem, 1990) are CD50 and IC50 values, retold here.

What all share (type): functional
Experiment [1] has as its system Mus musculus. In words: Trypanocidal Activity at I.C.E. value 0.86 when administered subcutaneously. Summed up:
(§1)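 Mice, in groups of five per dose, were given a standard inoculum of blood-stage T. rhodesiense that is lethal to all untreated controls, then dosed subcutaneously. Usually 11 dose levels were used (2^n × 0.42 mg/kg).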

Experiment [2] relates to Mus musculus. In words: Trypanocidal Activity at I.C.E. value 0.85 when administered subcutaneously. Summed up:
as §1

Experiment [3] deals with Mus musculus. In words: Trypanocidal Activity was determined after subcutaneous administration. The gist of the method:
as §1

Experiment [4] concerns Mus musculus. Nature of the experiment: Trypanocidal Activity at I.C.E. value 0.50 when administered subcutaneously. Summed up: (§2)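 Blood-stage T. rhodesiense infection came from a standard inoculum lethal to all untreated mice. Drug was given by subcutaneous injection to groups of five mice. Survival beyond 30 days counted as cure. […] Sub-curative doses scored 0, and data were normalized at each dose.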

The test system of experiment [5] is Trypanosoma brucei rhodesiense. In words: In Vitro measurement of inhibition of leucine uptake in cell culture of Trypanosoma rhodesiense. As to conditions: read-out: ID50 (the source's name). The gist of the method: (§3)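 Trypanosomes harvested from infected rats, cultured 3 h with several concentrations of drug, usually 0.1–100 µg/mL. Radiolabeled L-leucine uptake measured. ID50 is the concentration in µg/mL giving 50% inhibition of incorporation.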

The test system of experiment [6] is Trypanosoma brucei rhodesiense. Nature of the experiment: In Vitro measurement of inhibition of thymidine uptake in cell culture of Trypanosoma rhodesiense. The settings on record: read-out: ID50 (the source's name). Summed up: (§4)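 Parasites harvested from infected rats and incubated 3 h across a drug concentration series, usually 0.1–100 µg/mL. Incorporation of radiolabeled thymidine measured. ID50 is the concentration (µg/mL) producing 50% inhibition.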

For experiment [7], the system named is Mus musculus. Nature of the experiment: Trypanocidal Activity at I.C.E. value 0.79 when administered subcutaneously. Summed up:
as §1

Experiment [8] relates to Mus musculus. In words: Trypanocidal Activity at I.C.E. value 0.45 when administered subcutaneously. Summed up: as §2
Experiment [9] deals with Mus musculus. Nature of the experiment: Trypanocidal Activity at I.C.E. value 0.35 when administered perorally.
The test system of experiment [10] is Mus musculus. Nature of the experiment: Trypanocidal Activity at I.C.E. value 0.49 when administered subcutaneously. Summed up:
as §2

Experiment [11] deals with Mus musculus. Nature of the experiment: Trypanocidal Activity at I.C.E. value 0.48 when administered perorally.
Experiment [12] has as its system Mus musculus. Nature of the experiment: Trypanocidal Activity at I.C.E. value 0.57 when administered subcutaneously. The gist of the method: as §1
Experiment [13] relates to Mus musculus. Nature of the experiment: Trypanocidal Activity at I.C.E. value 0.40 when administered perorally.
For experiment [14], the system named is Mus musculus. Nature of the experiment: Trypanocidal Activity at I.C.E. value 0.17 when administered perorally.
The test system of experiment [15] is Mus musculus. In words: Trypanocidal Activity at I.C.E. value 0.63 when administered subcutaneously. The gist of the method:
as §1

Experiment [16] relates to Mus musculus. In words: Trypanocidal Activity at I.C.E. value 0.10 when administered perorally.
For experiment [17], the system named is Mus musculus. Nature of the experiment: Trypanocidal Activity at I.C.E. value 0.18 when administered subcutaneously.
Experiment [18] concerns Mus musculus. In words: Trypanocidal Activity at I.C.E. value 0.41 when administered subcutaneously. Summed up: as §2
For experiment [19], the system named is Mus musculus. Nature of the experiment: Trypanocidal Activity at I.C.E. value 0.24 when administered subcutaneously. Summed up: as §2
Experiment [20] relates to Mus musculus. Nature of the experiment: Trypanocidal Activity at I.C.E. value 0.06 when administered perorally.
Experiment [21] relates to Trypanosoma brucei rhodesiense. Nature of the experiment: In Vitro measurement of inhibition of thymidine uptake in cell culture of Trypanosoma rhodesiense. The settings on record: read-out: ID50 (the source's name). The gist of the method: as §4
Experiment [22] concerns Mus musculus. In words: Trypanocidal Activity at I.C.E. value 0.45 when administered perorally.
Experiment [23] relates to Trypanosoma brucei rhodesiense. Nature of the experiment: In Vitro measurement of inhibition of leucine uptake in cell culture of Trypanosoma rhodesiense. As to conditions: read-out: ID50 (the source's name). Summed up: as §3
Experiment [24] has as its system Mus musculus. In words: Trypanocidal Activity at I.C.E. value 0.67 when administered subcutaneously. The gist of the method: as §1
For experiment [25], the system named is Trypanosoma brucei rhodesiense. Nature of the experiment: In Vitro measurement of inhibition of Leucine uptake in cell culture of Trypanosoma rhodesiense. As to conditions: read-out: ID50 (the source's name). The gist of the method:
as §3

Experiment [26] has as its system Mus musculus. Nature of the experiment: Trypanocidal Activity at I.C.E. value 0.47 when administered perorally.
For experiment [27], the system named is Mus musculus. Nature of the experiment: Trypanocidal Activity at I.C.E. value 0.36 when administered subcutaneously.
In experiment [28] the test system is Mus musculus. Nature of the experiment: Trypanocidal Activity at I.C.E. value 0.71 when administered subcutaneously. Summed up: as §1
Experiment [29] relates to Mus musculus. Nature of the experiment: Trypanocidal Activity at I.C.E. value 0.53 when administered perorally.
The test system of experiment [30] is Mus musculus. In words: Trypanocidal Activity at I.C.E. value 0.22 when administered subcutaneously.

The structures appear in SMILES notation.

In turn, `Br.Cc1ccc2n(c1)cc(COc1ccc(/C=N/NC3=NCCN3)cc1)[n+]2C.[Br-]` displayed a CD50 in the experiment on Mus musculus [1] of 0.8 mg/kg.

As for `Br.Cc1ccc2n(c1)cc(COc1ccc(/C=N/NC(=N)NO)cc1)[n+]2C.[Br-]`, in the experiment with Mus musculus [2], the CD50 was determined as 0.2 mg/kg.

Turning to `Cc1ccc2n(c1)cc(-c1ccc(/C=N/NC(=N)N[N+](=O)[O-])cc1)[n+]2C.[Br-]`, the CD50 in the experiment with Mus musculus [3] was below 26 mg/kg.

`Br.CCCCNC(=N)N/N=C/c1ccc(-c2cn3ccccc3[n+]2C)cc1.[Br-]` yielded a CD50 in the experiment on Mus musculus [4] of 0.8 mg/kg.

With `CC(=O)Nc1ccc2n(c1)cc(-c1ccc(/C=N/NC(=N)N)cc1)[n+]2C.Cc1ccc(S(=O)(=O)O)cc1.Cc1ccc(S(=O)(=O)[O-])cc1`, the results for the IC50 in experiment [5] and in experiment [6] were above 10 µg/mL and 1.5 µg/mL, respectively. The same compound gave a CD50 in the experiment on Mus musculus [7] of 0.4 mg/kg.

Regarding `Br.C[n+]1cccc(COc2ccc(/C=N/NC3=NCCCN3)cc2)c1.[Br-]`, the IC50 in [5] is above 10 µg/mL; in experiment [6] it was 3.7 µg/mL. Further, the CD50 in the experiment with Mus musculus [8] turned out to be 0.8 mg/kg; in the experiment with Mus musculus [9], 53 mg/kg.

With `Br.Cc1cccc2n1cc(COc1ccc(/C=N/NC(=N)N)cc1)[n+]2C.[Br-]`, the CD50 is 0.8 mg/kg in the experiment on Mus musculus [10] and 13 mg/kg in the experiment on Mus musculus [11].

As for `Br.CC/N=C(\NCC)N/N=C/c1ccc(-c2cn3ccccc3[n+]2C)cc1.[Br-]`, the figures for the CD50 with Mus musculus [12] and in the experiment on Mus musculus [13] were 1.6 mg/kg and 53 mg/kg, respectively.

Turning to `CCCCSc1ccc2n(c1)cc(-c1ccc(/C=N/NC(=N)N3CCCC3)cc1)[n+]2C.Cc1ccc(S(=O)(=O)O)cc1.Cc1ccc(S(=O)(=O)[O-])cc1`, the results for the CD50 in the experiment on Mus musculus [14] and in the experiment with Mus musculus [15] were 212 mg/kg and 3.3 mg/kg, respectively.

Turning to `Br.CCNC(=N)N/N=C/c1ccc(OCc2cccc[n+]2C)cc1.[Br-]`, the CD50 is 212 mg/kg in the experiment on Mus musculus [16] and 6.6 mg/kg with Mus musculus [17].

On to `Br.Cc1ccc2n(c1)cc(/C=C/c1ccc(/C=N/NC3=NCCCN3)cc1)[n+]2C.[Br-]`, for which the CD50 in the experiment on Mus musculus [18] stood at 1.6 mg/kg.

The compound `Br.Cc1ccc2n(c1)cc(-c1ccc(/C=N/NC(=N)N3CCCC3)cc1)[n+]2C.[Br-]` showed a CD50 in the experiment on Mus musculus [10] of 0.1 mg/kg.

With `Cc1ccc(S(=O)(=O)O)cc1.Cc1ccc(S(=O)(=O)[O-])cc1.Cc1ccc2n(c1)cc(-c1ccc(/C=C/C=N/NC(=N)N)cc1)[n+]2C`, the results for the CD50 in the experiment on Mus musculus [19] and in the experiment with Mus musculus [20] were 106 mg/kg and 424 mg/kg, respectively.

`Br.CCCNC(=N)N/N=C/c1ccc(-c2cn3ccc(C)cc3[n+]2C)cc1.[Br-]`: the IC50 amounted to 1.9 µg/mL in experiment [21] and 4.6 µg/mL in [23]. The CD50 in the experiment on Mus musculus [15] came out at 0.2 mg/kg; in the experiment with Mus musculus [22] it was 26 mg/kg.

As to `Br.CCNC(=N)N/N=C/c1ccc(-c2cn3cc(C)ccc3[n+]2C)cc1.[Br-]`, the CD50 in the experiment on Mus musculus [9] stood at 26 mg/kg; in the experiment on Mus musculus [24], 0.4 mg/kg.

On to `Br.CNC(=N)N/N=C/c1ccc(-c2cn3ccccc3[n+]2C)cc1.[Br-]`, for which the IC50 in experiment [21] worked out at 0.5 µg/mL; in [25] it was 0.7 µg/mL. The compound further registered a CD50 in the experiment on Mus musculus [18] of 0.8 mg/kg.

Consider `Br.C[n+]1c(COc2ccc(/C=N/NC(=N)N3CCCC3)cc2)cn2ccccc21.[Br-]`, for which the CD50 in the experiment on Mus musculus [26] turned out to be 26 mg/kg; with Mus musculus [27] it was 0.8 mg/kg.

Regarding `C[n+]1c(/C=C/c2ccc(/C=N/NC3=NCCCN3)cc2)cn2ccccc21.[Br-]`, the values for the CD50 with Mus musculus [28] and in the experiment on Mus musculus [29] were 0.4 mg/kg and 13 mg/kg, respectively.

Regarding `C[n+]1cccc(COc2ccc(/C=N/NC(=N)NO)cc2)c1.Cc1ccc(S(=O)(=O)O)cc1.Cc1ccc(S(=O)(=O)[O-])cc1`, the IC50 worked out at 10.3 µg/mL in [5] and 3.8 µg/mL in experiment [6]. The CD50 in the experiment with Mus musculus [30] was 1.6 mg/kg.
